The results in this text go back to ChEMBL document CHEMBL2010753, “Free radical scavenging and antiproliferative properties of Biginelli adducts” (2012).

Holding throughout (assay type): functional
A short description of assay [1]: Growth inhibition of human NCI-ADR-RES cells after 48 hrs by sulforhodamine B assay. (In general: Sulforhodamine B stains cellular protein and so reports cell mass.)
Another assay relates to NCI-H460. Kind of assay: Growth inhibition of human NCI-H460 cells after 48 hrs by sulforhodamine B assay. The settings on record: NCI-H460, 48 h.
The nature of assay [2]: Antioxidant activity assessed as scavenging of DPPH at 160 uM after 30 mins by spectrophotometry.
For a further assay, the system named is OVCAR-3. Put plainly: Growth inhibition of human OVCAR3 cells after 48 hrs by sulforhodamine B assay. Conditions: OVCAR-3, 48 h.
Assay [3] can be described thus: Antioxidant activity assessed as scavenging of DPPH at 20.3 uM after 1 min by spectrophotometry relative to resveratrol.
Assay [4] is described as follows: Antioxidant activity assessed as concentration required for 50% DPPH scavenging activity after 30 mins by spectrophotometry relative to monastrol.
A further assay relates to U-251. Kind of assay: Growth inhibition of human U251 cells after 48 hrs by sulforhodamine B assay. The settings on record: U-251, 48 h.
Assay [5] is described as follows: Antioxidant activity assessed as concentration required for 50% DPPH scavenging activity after 30 mins by spectrophotometry. Background: DPPH is a stable violet radical that fades when it is reduced.
The subject of a further assay is PC-3. Put plainly: Growth inhibition of human PC3 cells after 48 hrs by sulforhodamine B assay. Conditions: PC-3, 48 h.
The nature of assay [6]: Antioxidant activity assessed as concentration required to scavenge 50% superoxide anions after 10 mins by spectrophotometry.
For a further assay, the system named is 786-0. Put plainly: Growth inhibition of human 786-0 cells after 48 hrs by sulforhodamine B assay. The settings on record: 786-0, 48 h.
For another assay, the system named is HT-29. Put plainly: Growth inhibition of human HT-29 cells after 48 hrs by sulforhodamine B assay. The settings on record: HT-29, 48 h.
Assay [7] can be described thus: Antioxidant activity assessed as scavenging of DPPH at 20.3 uM up to 10 mins by spectrophotometry. The procedure, abridged:
(§1)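 Kinetic run: reaction medium with 10 nmol DPPH radicals in ethanol and compound at the stated concentration, DPPH scavenging followed over time up to 10 min. Three independent experiments, each in triplicate.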

Assay [8] in a line: Antioxidant activity assessed as scavenging of DPPH at 34.4 uM up to 10 mins by spectrophotometry. The procedure, abridged: as §1
The nature of assay [9]: Antioxidant activity assessed as scavenging of superoxide anions after 10 mins by spectrophotometry. The procedure, abridged:
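Superoxide generated photochemically in 50 mM phosphate buffer pH 7.8 with 13 mM L-methionine, 75 μM nitroblue tetrazolium, 100 μM EDTA, 2 μM riboflavin. Compound at 0–200 μM (12.5–200 μM tested), fluorescent light 10 min at 25 °C; dark-kept mixtures as controls; read at 575 nm. Triplicates in three independent experiments.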

What is called GI50 is the concentration that inhibits growth by half. One may read the IC50 as the midpoint of a concentration-inhibition curve.

Converted amounts (≈) assume the structure as drawn. The source made the active and inactive calls. The calls are words filed in the database; no cut-off is given here.

Turning to `CCOC(=O)C1=C(C)NC(=O)NC1c1ccc(O)c(O)c1` (configuration not stated), the GI50 in assay [1] is 2.1 µg/mL (≈ 7.18 µM); with NCI-H460 it was 34 µg/mL (≈ 116 µM); in the assay on OVCAR-3 it was 1.6 µg/mL (≈ 5.47 µM); in the assay on U-251 it was 0.25 µg/mL (≈ 0.855 µM); in the assay on PC-3, 18.2 µg/mL (≈ 62.3 µM); in the assay with 786-0 it was 20.7 µg/mL (≈ 70.8 µM). Besides, it took 37.8 µg/mL (≈ 129 µM) to inhibit growth in the assay on HT-29 by half (GI50). The result in [2] was Active. Moreover, the fold change (FC) in assay [3] worked out at 2; in assay [4] it was 37. In assay [5], the IC50 was found to be 20.3 µM. For the same compound, the Activity in assay [6] stood at 33 µM; in [7], 488 pmol.

Consider `Oc1ccc(/C=C/c2cc(O)cc(O)c2)cc1`, for which the outcome in [8] and in assay [2] was Active. Besides, the Activity entry in assay [9] is “Dose-dependent effect”; in assay [6], 121 µM.
